Measurements of several laboratories.
Target: Serine/threonine-protein kinase 17B (STK17B, Homo sapiens, UniProt O94768)
Sequence (O94768 1-372, as in one of the studies): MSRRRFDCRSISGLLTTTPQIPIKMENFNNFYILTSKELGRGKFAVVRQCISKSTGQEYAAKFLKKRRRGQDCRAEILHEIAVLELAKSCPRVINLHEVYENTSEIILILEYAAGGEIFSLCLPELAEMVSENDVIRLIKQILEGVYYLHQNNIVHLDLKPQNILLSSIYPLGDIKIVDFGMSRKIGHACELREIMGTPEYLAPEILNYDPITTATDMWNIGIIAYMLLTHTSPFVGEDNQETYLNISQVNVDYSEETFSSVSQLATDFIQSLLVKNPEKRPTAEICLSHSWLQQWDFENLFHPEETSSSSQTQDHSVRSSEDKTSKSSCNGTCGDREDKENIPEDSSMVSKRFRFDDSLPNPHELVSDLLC

Structure (SMILES) | effect on | technique | tested at | remaining binding [%]
O=C(NCC1CCOCC1)c1n[nH]cc1NC(=O)c1c(F)cccc1F | binding | competition with immobilised ligand | 1 µM | 91
COc1cnc(Nc2cccc(S(N)(=O)=O)c2)nc1N1CCN(c2ccccc2)C(=O)C1 | binding | competition with immobilised ligand | 1 µM | 89
Cc1c(C(=O)O)cc(-c2ccc(C3CCNCC3)cc2)c2ccc(-c3ccc(C(F)(F)F)cc3)cc12 | cell-free assay | competition with immobilised ligand | 1 µM | 100
O=C(NCCCN1CCOCC1)c1ccc(Nc2nccc(-c3cc4ccccc4s3)n2)cc1 | binding | competition with immobilised ligand | 1 µM | 0
CS(=O)(=O)c1cc(C2(NC(=O)c3cncc4c3cnn4-c3ccc(F)cc3)CC2)ccn1 | cell-free assay | competition with immobilised ligand | 1 µM | 83
Cc1cnc(Nc2ccc(C(=O)N3CCC(N4CCCC4)CC3)cc2)nc1-c1cc2ccccc2s1 | binding | competition with immobilised ligand | 1 µM | 0
N[C@H]1CCN(c2nccc(-c3cnn4ncccc34)n2)C1 | binding | – | 1 µM | 100
COc1cnc(Nc2cccc(S(N)(=O)=O)c2)nc1N1CCN(c2ccccc2)CC1 | binding | competition with immobilised ligand | 1 µM | 99
COc1ccnn2ncc(-c3ccnc(N(C)C)n3)c12 | binding | – | 1 µM | 100
c1cncc(-c2cccc(Nc3nccc(NC4CCCCC4)n3)c2)c1 | binding | competition with immobilised ligand | 10 µM | 77
O=C(NCc1ncc(C(F)(F)F)cc1Cl)c1ccc2c(c1)C1(CCS(=O)(=O)CC1)[C@H](C1CC1)N2S(=O)(=O)c1ccc(F)cc1 | cell-free assay | competition with immobilised ligand | 1 µM | 85
CN(c1nccc(-c2cnn3ncccc23)n1)C1CC1 | binding | – | 1 µM | 100
Nc1ncc2c(n1)-c1c([nH]c3ccc(C#CC4CC4)cc13)CCCC2 | binding | competition with immobilised ligand | 1 µM | 96
C=CC(=O)N1CCC(C(=O)NCC(=O)N2CCN(c3nc(-c4cnc(N)nc4C(F)F)nc(N4CCOCC4)n3)CC2)CC1 | binding | competition with immobilised ligand | 1 µM | 97
C[C@@H]1CCN(c2nccc(-c3cnn4ncccc34)n2)C1 | binding | – | 1 µM | 100
CC(C)CC(=O)N1CCc2nc(-c3ccc(Br)cc3)nc(N(C)Cc3ccccc3)c2C1 | cell-free assay | competition with immobilised ligand | 0.1 µM | 91
CN(CCCC(F)(F)F)c1nccc(-c2cnn3ncccc23)n1 | binding | – | 1 µM | 100
C[C@@H]1CN(c2cc(-c3n[nH]c4ccc(OC5(C)CC5)cc34)ncn2)C[C@H](C)O1 | cell-free assay | competition with immobilised ligand | 0.1 µM | 96
CC1CCCN1c1nccc(-c2cnn3ncccc23)n1 (stereo not shown) | binding | – | 1 µM | 100
CCN1CCN(Cc2ccc(C(=O)Nc3ccc(C)c(Oc4ccc5c(c4)CC(=O)N5)c3)cc2C(F)(F)F)CC1 | binding | competition with immobilised ligand | 1 µM | 100
C[C@@H]1CN(c2cc(-c3nn(C)c4ccc(OC5(C)CC5)cc34)ncn2)C[C@H](C)O1 | cell-free assay | competition with immobilised ligand | 1 µM | 100
O=C(c1ccc(Nc2nccc(-c3cc4ccccc4s3)n2)cc1)N1CCC(N2CCCC2)CC1 | binding | competition with immobilised ligand | 1 µM | 0
